Measured values: the RNAGym collection of RNA variant scans (doi:10.1101/gad.245936.114)
Variants at the floor of the assay were thinned out.

B1: tRNA (parent)
chain: CUCUCGGUAGCCAAGUUGGUUUAAGGCGCAAGACUUUAAUUUAUCACUACGAAAUCUUGAGAUCGGGCGUUCGACUCGCCCCCGGGAGAUUUUUUCCUCGAGCAA

Variants of: B1
Experiment: nonsense suppression (GFP-seq) (ratio to wild type); higher = more function; SUP4oc tRNA, yeast GFP reporter sort-seq
Outline: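 Yeast carrying genome-integrated SUP4oc tRNA variants from a library with ~3% random mutations were grown in raffinose/galactose medium with 80 mg/L adenine. Each strain also carried a galactose-driven GFP ochre reporter and RFP. Cells were sorted into GFP/RFP bins, and each bin was Illumina-sequenced (phred ≥30). Nonsense suppression (GFPSEQ) is the bin median GFP/RFP, weighted by each variant's estimated cell share per bin, relative to wild-type SUP4oc; variants needed ≥100 reads and ≥30 cells.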

Nonsense suppression, 0.031:
CUCUCGGUAGUCAAGUUGGUUUAUGGCGCAAGACUUUAAUUUAUCACUACGAAAUCUUGAGAUCGGGCGUUCGACUCGCCCCCGGGAGAUUUUUUCCUCGAGCAA [C11U A24U]

Nonsense suppression, ≤ 0.026:
CUCUCGGUAGACAAGUUGGUUUAAGGCGCAAGACUUUAAUUUAUCACUACGAAAUCUUGAGAUCGCGCGUUCGACUCGCCCCCGGGAGAUUUUUUCCUCGAGCAA [C11A G66C]
CUCUCGGUAGACAAGUUGGUUUAAGACGCAAGACUUUAAUUUAUCACUACGAAAUCUUGAGAUCGGGCGAUCGACUCGCCCCCGGGAGAUUUUUUCCUCGAGCAA [C11A G26A U70A]
CUCUCGGUAGGUAAGUUGGUUUAAGGCGCAAGACUUUAAUUUAUCACUACGAAAUCUUGACAUCGGGCGUUCGACUCGCCCCCGGGAGAUUUUUUCCUCGAGCAA [C11G C12U G61C]
CUCUCGGUAGUCAAGUUGGUUUAAGGCGCGUGACGUUAAUUUAUCACUACGAAAUCUUGAGAUCGGCCGUUCGACCCGCCCCCGGGAGAUUUUUUCCUCGAGCAA [C11U A30G A31U U35G G67C U76C]
CUCUCGGUAGACAAGCUGGUUUAAGGCGCAAGACUUUAAUUUAUCACUACGAAAUCUUGAGAUCGGGCGUUCGACUCGCCCCCGGGAGAUUUUUUCCUCGAGCAA [C11A U16C]
CUCUCGGUAGGCAAGUUGGUUUGAGGCGCAAGAAUUUAAUUUAUCACUACGAAAUCUUGAGAUCGGGCGUUCGACUCGCCUCCGGGAGAUUUUUUCCUCGAGCAA [C11G A23G C34A C81U]
CUCUCGGUAGGCAAGUUGGUUUAUGGCGCAAGACUUUAAUUUAUCACUACGAAAUCUUGAGCUCGGGGGUUCGACUCGCCCCCGGGAGAUUUUUUCCUCGAGCAA [C11G A24U A62C C68G]
CUCUCGGUAGGCUAGUUGGUUUAAGGCGCAAGACUUUAAUUUAUCACUACGAAAUCUUGAGCUCGGGCGUUCGACUCGCCCCCGGGAGAUUUUUUCCUCGAGCAA [C11G A13U A62C]
CUCUCGGUAGAAAAGUGGGUUGAAGGCGCAAGACUUUAAUUUAUCACUACGAAAUCUUGAGAUCGAGCGUUCGACCCGCCCCCGGGAGCUUUUUUCCUCGAGCAA [C11A C12A U17G U22G G66A U76C A89C]
CUCUCGGUAGUCAAGUUGGUUUAAGGCGCAAGACUUUAAUUUAUCACUACGAAAUCUUGAGAUCGGGCGUUCGACUCGCCCCCGGGAGAUUUUUUCCUCGAGCAA [C11U]
CUCUCGGUAGACAAGUUGGUUUAAGCCGCAAGACUUUAAUUUAUCACUACGAAAUCUUGAGAUCGUGCGUUCGACUCGCCCCCGGGAGAUUUUUUCCUCGAGCAA [C11A G26C G66U]
CUCUCGGUAGGCAAGUUGGUUUAAGGCGCAAGAAUUUAAUUUAUCACUACGAAAUCUUGAGAACCGGCGUUCGACUCGCCCCCGGGAGAUUUUUUCCUCGAGCAA [C11G C34A U63A G65C]
CUCUCGGUAGGCAAGUUGGUUUAAGGCGCAAGGCUUUAAUUUAUCACUACGAAAUCUUGAGAUCGGGCGUUCGACUCGCCCCCGGGAGAUUUUUUCCUCGAGCAA [C11G A33G]
CUCUCGGUAGGCAAGUUGGUUUAAGGCGCAAGACUUUAAUUUAUCACUACGAAAUCUUGAGAUCGGGCGUUCGACUCGCGCCCGGGAGAUUUUUUCCUCGAGCAA [C11G C80G]
CUCUCGGUAGGCAAGUUGGUUUAAGGCGGAAGACUUUAAUUUAUCACUACGAAAUCUUGAUAUCGGGCGUUCGACUCGCCCCCGGGAGAUUUUUUCCUCGAGCAA [C11G C29G G61U]
CUCUCGGUAGUCAAGUUGGUUUGAGGCGCAGGACUUUAAUUUAUCACUACGAAAUCUUGAGAUCGGGCGUUCGACACGCCCCCGGGAGAUUUUUUCCUCGAGCAA [C11U A23G A31G U76A]
CUCUCGGUAGACAAGUUGGUUUAAGGCGCAAGACUUUAAUUUAUCACUACGAAAUCUUGCGAUCGGGCGUUCGACUCGCCCCCGGGAGAUUUUUUCCUCGAGCAA [C11A A60C]
CUCUCGGUAGACAAGUCGGUUUAAGGCGCAAGACUUUAAUUUAUCACUACGAAAUCUUGAGAUCGGGCGUUCGACUCGCCCCCGGGAGAUUUUUUCCUCGAGCAA [C11A U17C]
CUCUCGGUAGGCAAGUUGGUUUAAGGCGCUAGACUUUAAUUUAUCACUACGAAAUCUUGAGAUCGGGCGUUCGACUCGCCCCCGGGAGAUUUUUUCCUCGAGCAA [C11G A30U]
CUCUCGGUAGGCAAGUUGGUUUAGGGCGCAAGACUUUAAUUUAUCACUACGAAAUCUUGAGAUCGGGCGUUCGGCUCGCCCCCGGGAGAUUUUUUCCUCGAGCAA [C11G A24G A74G]
CUCUCGGUAGGCAAGUUGGUUUAAGCCGCCAGACUUUAAUUUAUCACUACGAAAUCUUGAGAUCGGGCGUUCGACUCGCCCCCGGGAGAUUUUUUCCUCGAGCAA [C11G G26C A30C]
CUCUCGGUAGGCAAGUUGGCUUAAUGCGCAAGACUUUAAUUUAUCACUACGAAAUCUUGAGAGCGGGCGUUCGAAUCCCCCCCGGGAGAUUUUUUCCUCGAGCAA [C11G U20C G25U U63G C75A G78C]
CUCUCGGUAGGCAAGUUGGUUUAAGGCGCGAGACUUUAAUUUAUCACUACGAAAUCUUGAGAUCGGUCGUUCGACUCGCCCCCGGGAGAUUUUUUCCUCGAGCAA [C11G A30G G67U]
CUCUCGGUAGACAAGUUGGUUUAAGGCGCAAGGCUUUAAUUUAUCACUACGAAAUCUUGAGAUCGGGCGUUCGACUAGCCGCCGGGAGAUUUUUUCCUCGAGCAA [C11A A33G C77A C81G]
CUCUCGGUAGUCAAGUUGGUUUAAGGCGCAAGACUUUAAUUUAUCACUACGAAAUCUUGAGAUCGGGCGUUCGACUCGCCCCCGGGAGCUUUUUUCCUCGAGCAA [C11U A89C]
CUCUCGGUAGGAAAGUUGGUUUAAGGCGCAAGACGUUAAUUUAUCACUACGAAACCUUGAGAUCGGGCGUUCGACACGCCCCCUGGAGAUUUUUUCCUCGAGCAA [C11G C12A U35G U55C U76A G84U]
